The text below walks through data of ChEMBL document CHEMBL1133611, “Molecular design, synthesis, and hypoglycemic activity of a series of thiazolidine-2,4-diones” (J Med Chem, 2000).

The subject of one data set is 3T3-L1. The data set can be described thus: Stimulation of adipogenesis in 3T3-L1 cells is expressed as concentration equivalent to the [ 1-14C] uptake counts after treatment with 0.2 ug/mL troglitazone. Type of data set: functional, Mus musculus. In short, it runs like this: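 Mouse 3T3-L1 preadipocytes were grown to confluence on collagen-coated wells, then given differentiation medium (5% FBS, 100 ng/mL insulin, 0.1 mM IBMX, dexamethasone) plus compound (DMSO 0.1% v/v final) for 4 days. This was followed by maintenance medium (5% FBS, insulin) for 2 days. Cells were then pulsed 1 h with 7.4 kBq/mL [1-14C]acetic acid, washed, and counted by scintillation.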

Data set [1] can be described thus: The hypoglycemic activity in diabetic KK mice, activity expressed as % decrease in blood glucose (21h). The class given is functional, Mus musculus. In short, it runs like this: (§1)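 Nonfasting diabetic KK mice, n = 3, received 1 mg/kg immediately after the first blood sampling and again 18 h later. Tail-vein plasma was taken 18 and 21 h after the first dose, and glucose was measured. Activity (%) = (control PG − treated PG)/control PG × 100; mean ± SEM.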

The nature of data set [2]: The hypoglycemic activity in diabetic KK mice, activity expressed as % decrease in blood glucose (18 h). Type of data set: functional, Mus musculus. In short, it runs like this:
as §1

Data set [3] is described as follows: Area under the curve for fumarate salt was evaluated in F344 Rats. Type of data set: ADME, organism-based. The settings on record: F344, rat, in vivo. In short, it runs like this:
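Single oral dose of 25 mg/kg to F344 rats; AUC (µg·h/mL) reported as mean ± SEM, n = 3.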

Data set [4] relates to Rattus norvegicus. The data set can be described thus: Heart wt absolute in two week oral toxicity test in male F344/DuCrj rats after 50 mg/kg dose. The class given is functional. In short, it runs like this:
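Seven-week-old male rats, n = 5/group, dosed by gavage at 50 mg/kg for 2 weeks as a suspension in 0.5% carboxymethylcellulose sodium in water; controls received vehicle alone. At termination rats were ether-anaesthetized and exsanguinated via the abdominal aorta, and the heart was excised and weighed. Relative weight = absolute weight/100 g final body weight. Mean ± SE; Student's t-test against control.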

The test system of data set [5] is Rattus norvegicus. The data set is described as follows: Relative wt in two week oral toxicity test in male F344/DuCrj rats after 50 mg/kg dose. Type of data set: functional. In short, it runs like this: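 Seven-week-old male F344/DuCrj rats, n = 5/group; compound suspended in 0.5% carboxymethylcellulose sodium in water, given by gavage at 50 mg/kg for 2 weeks; controls got vehicle alone. At termination, ether anaesthesia and exsanguination via abdominal aorta; heart and major organs excised and weighed. Relative weight = organ weight/100 g final body weight; mean ± SE, Student's t-test vs control.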

`O=C1NC(=O)C(Cc2ccc(OCc3nc4cccnc4n3Cc3ccc(Cl)cc3)cc2)S1` (centres undefined): in the data set on 3T3-L1, the EC is 0.71 µM. The Decrease in data set [1] is reported as -8.5%.

Take `Cn1c(Oc2ccc(CC3SC(=O)NC3=O)cc2)nc2cccnc21` (centres undefined): the EC with 3T3-L1 amounted to 1.35 µM. Also, the Decrease in data set [2] is reported as -7%; in data set [1], 3.6%.

In general, AUC refers to the area under the concentration-time curve, a measure of exposure. As to `COc1ccc2nc(COc3ccc(CC4SC(=O)NC4=O)cc3)n(C)c2n1` (centres undefined), in the data set with 3T3-L1, the EC is 0.08 µM. In addition, the AUC in data set [3] is 11900 ng·h/mL. In addition, the Decrease was determined as 3.6% in data set [2] and 2.9% in data set [1].

For the compound `O=C1NC(=O)C(Cc2ccc(OCc3cn4ccccc4n3)cc2)S1` (centres undefined), the EC with 3T3-L1 was determined as 5.09 µM. For the same compound, the Decrease in data set [2] turned out to be 5.9%; in data set [1] it was 12.7%.

Regarding `CC(C)Oc1ccc2nc(COc3ccc(CC4SC(=O)NC4=O)cc3)n(C)c2n1` (centres undefined), the EC in the data set with 3T3-L1 worked out at 0.075 µM. In addition, the Decrease is recorded as 14.6% in data set [2] and -0.2% in data set [1].

Turning to `Cc1ccnc2c1nc(COc1ccc(CC3SC(=O)NC3=O)cc1)n2C` (centres undefined), in the data set on 3T3-L1, the EC was 0.37 µM. Further, the figures for the Decrease in data set [2] and in data set [1] were -18.2% and -6.9%, respectively.

`CCOc1ccc2nc(COc3ccc(CC4SC(=O)NC4=O)cc3)n(C)c2n1` (centres undefined): in the data set on 3T3-L1, the EC worked out at 0.078 µM. The Decrease in data set [2] was determined as 29.7%; in data set [1], 23.6%.

As to `O=C1NC(=O)C(Cc2ccc(OCc3nc4cccnc4n3Cc3ccc(-c4ccccc4)cc3)cc2)S1` (centres undefined), in the data set on 3T3-L1, the EC amounted to 0.92 µM. Further, the Decrease in data set [2] is given as 3.8%; in data set [1] it was 11.4%.

Consider `Cn1c(COc2ccc(CC3SC(=O)NC3=O)cc2)nc2ccc(Cl)nc21` (centres undefined), for which the EC with 3T3-L1 is 0.0009 µM. In the data set with Rattus norvegicus [4], the “Absolute heart weight, % of control” value was 123% and the Heart weight absolute came to 0.74 g. In the data set on Rattus norvegicus [5], this compound had a Control of 116% and a Relative of 0.37 g %. Moreover, the Decrease in data set [1] is reported as 47.6%.

Turning to `Cn1c(CCOc2ccc(CC3SC(=O)NC3=O)cc2)nc2cccnc21` (centres undefined), in the data set on 3T3-L1, the EC amounted to 0.65 µM. Further, the Decrease in data set [2] is on record as -5.6%; in data set [1], 13%.

For `Cn1c(COc2ccc(CC3SC(=O)NC3=O)cc2)nc2cc(Br)cnc21` (centres undefined), in the data set on 3T3-L1, the EC was 0.34 µM. In addition, the Decrease in data set [1] was 6.2%.

On to `Cn1c(COc2ccc(CC3SC(=O)NC3=O)cc2)nc2ccc(O)nc21` (centres undefined), for which the EC in the data set on 3T3-L1 came out at 1.98 µM. For the same compound, the Decrease in data set [2] is -30.6%; in data set [1] it was -3.2%.

For the compound `Cn1c(COc2ccc(CC3SC(=O)NC3=O)cc2)nc2ccc(OCc3ccccc3)nc21` (centres undefined), the EC in the data set with 3T3-L1 is 0.067 µM. Further, the Decrease in data set [2] is listed as 20.3%; in data set [1], 18.8%.

On to `Cn1c(CCCOc2ccc(CC3SC(=O)NC3=O)cc2)nc2cccnc21` (centres undefined), for which, in the data set on 3T3-L1, the EC worked out at 0.081 µM. In addition, the Decrease in data set [2] is -3%; in data set [1], -9.3%.

On to `Cn1c(COc2ccc(CC3SC(=O)NC3=O)cc2)nc2ccc(-c3ccccc3)nc21` (centres undefined), for which, in the data set on 3T3-L1, the EC was found to be 0.36 µM. Further, the figures for the Decrease in data set [2] and in data set [1] were 15.5% and 38.1%, respectively.

For the compound `COc1ccc2nc(COc3ccc(CC4SC(=O)NC4=O)cc3)n(C)c2n1.O=C(O)/C=C/C(=O)O` (centres undefined), in data set [3], the AUC turned out to be 36400 ng·h/mL.

Regarding `Cc1cc(C)c2nc(COc3ccc(CC4SC(=O)NC4=O)cc3)n(C)c2n1` (centres undefined), the EC in the data set on 3T3-L1 came out at 0.22 µM. Moreover, the Decrease in data set [2] and in data set [1] was 9.5% throughout.

Consider `Cn1c(COc2ccc(CC3SC(=O)NC3=O)cc2)nc2ccc(Sc3ccccc3)nc21` (centres undefined), for which, in the data set with 3T3-L1, the EC turned out to be 0.067 µM. The Decrease is given as -21.2% in data set [2] and 14.7% in data set [1].

Regarding `O=C1NC(=O)C(Cc2ccc(OCc3nc4ccc[nH]c-4n3)cc2)S1` (centres undefined), the EC with 3T3-L1 is 8.18 µM. Moreover, the values for the Decrease in data set [2] and in data set [1] were 13.9% and 7.4%, respectively.

In the case of `O=C1NC(=O)C(Cc2ccc(OCc3nc4cccnc4n3-c3ccccc3)cc2)S1` (centres undefined), in the data set on 3T3-L1, the EC amounted to 2.56 µM. Moreover, the Decrease is 3.9% in data set [2] and -3.4% in data set [1].

With `Cn1c(COc2ccc(CC3SC(=O)NC3=O)cc2)nc2cccnc21` (centres undefined), the EC with 3T3-L1 turned out to be 0.13 µM. Moreover, in the data set on Rattus norvegicus [4], the “Absolute heart weight, % of control” value worked out at 128% and the Heart weight absolute came to 0.78 g. In the data set with Rattus norvegicus [5], the Control turned out to be 116% and the Relative was 0.36 g %. In data set [1], the Decrease is listed as 27.6%.

Take `CCn1c(COc2ccc(CC3SC(=O)NC3=O)cc2)nc2cccnc21` (centres undefined): in the data set with 3T3-L1, the EC worked out at 1.07 µM. For the same compound, the Decrease in data set [2] is reported as -19.5%; in data set [1] it was 2.4%.

With `Cn1c(COc2ccc(CC3SC(=O)NC3=O)cc2)nc2cc(C(F)(F)F)cnc21` (centres undefined), the EC in the data set on 3T3-L1 stood at 0.073 µM. The Decrease was -0.7% in data set [2] and -26.4% in data set [1].

`Cn1c(COc2ccc(CC3SC(=O)NC3=O)cc2)nc2cc(Cl)cnc21` (centres undefined): in the data set on 3T3-L1, the EC was found to be 0.16 µM. Further, the Decrease in data set [1] amounted to 49.7%.

For the compound `COc1ccc2nc(COc3ccc(CC4SC(=O)NC4=O)cc3)n(C)c2n1.Cl` (centres undefined), in the data set with 3T3-L1, the EC amounted to 0.11 µM. Further, in data set [3], the AUC was determined as 141000 ng·h/mL. In the data set with Rattus norvegicus [4], the “Absolute heart weight, % of control” value is given as 111% and the Heart weight absolute is on record as 0.68 g. In the data set on Rattus norvegicus [5], this compound registered a Control of 106% and a Relative of 0.33 g %. In addition, the Decrease in data set [2] is on record as 14.8%. Also, the Decrease in data set [1] is recorded as 1%.

For the compound `CN(CCOc1ccc(CC2SC(=O)NC2=O)cc1)c1ccccn1` (centres undefined) [ROSIGLITAZONE], the EC in the data set on 3T3-L1 turned out to be 0.09 µM. For the same compound, in the data set with Rattus norvegicus [4], the “Absolute heart weight, % of control” value was 119% and the Heart weight absolute is reported as 0.76 g. Also, in the data set with Rattus norvegicus [5], the Control is listed as 113% and the Relative was found to be 0.36 g %. Further, the Decrease in data set [2] came to 21.7%. Further, in data set [1], the Decrease came out at 14.6%.
